Measurements as given in ChEMBL document CHEMBL5653631, “A Potent and Selective ULK1 Inhibitor Suppresses Autophagy and Sensitizes Cancer Cells to Nutrient Stress” (iScience, 2018).

How the values were obtained:
[1] = molecular target: RAC-gamma serine/threonine-protein kinase (Homo sapiens) (UniProt Q9Y243); assay: Inhibition of human recombinant AKT3 at 40 nM related to control ULK1
Outline: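 Radiometric activity assays in a panel of 327 human recombinant kinases, each run in duplicate at one inhibitor concentration. Activity remaining is expressed as percent of vehicle control, and percent inhibition is calculated as 100% minus percent activity remaining.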

[2] = molecular target: T1, Inhibitor of nuclear factor kappa-B kinase subunit alpha (Homo sapiens) (UniProt O15111); assay: Inhibition of human recombinant IKKa at 40 nM in presence of ATP by radiometric assay relative to control
T1 sequence (whole entry): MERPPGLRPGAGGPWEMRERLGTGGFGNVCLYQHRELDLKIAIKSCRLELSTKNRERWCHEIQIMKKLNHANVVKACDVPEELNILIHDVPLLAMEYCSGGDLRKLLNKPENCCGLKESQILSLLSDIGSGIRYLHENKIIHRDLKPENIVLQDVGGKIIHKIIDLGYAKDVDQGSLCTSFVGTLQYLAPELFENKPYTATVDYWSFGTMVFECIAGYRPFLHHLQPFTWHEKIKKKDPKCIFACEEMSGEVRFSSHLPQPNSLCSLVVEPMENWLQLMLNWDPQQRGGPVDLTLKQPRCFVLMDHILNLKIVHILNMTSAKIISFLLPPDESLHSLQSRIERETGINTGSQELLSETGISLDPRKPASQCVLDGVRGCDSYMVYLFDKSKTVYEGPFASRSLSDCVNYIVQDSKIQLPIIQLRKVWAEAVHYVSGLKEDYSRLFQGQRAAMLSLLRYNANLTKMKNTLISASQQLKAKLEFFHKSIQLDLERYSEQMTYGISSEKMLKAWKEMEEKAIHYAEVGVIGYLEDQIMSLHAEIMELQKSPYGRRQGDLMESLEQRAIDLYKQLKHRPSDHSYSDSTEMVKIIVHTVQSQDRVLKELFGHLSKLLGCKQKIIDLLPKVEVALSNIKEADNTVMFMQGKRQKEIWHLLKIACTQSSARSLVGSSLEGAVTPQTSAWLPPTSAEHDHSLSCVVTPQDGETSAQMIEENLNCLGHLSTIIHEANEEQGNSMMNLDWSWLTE

[3] = molecular target: Calcium/calmodulin-dependent protein kinase type II subunit alpha (Homo sapiens) (UniProt Q9UQM7); assay: Inhibition of human recombinant CaMK2a at 40 nM related to control ULK1
[4] = molecular target: T2, Mitogen-activated protein kinase kinase kinase 5 (Homo sapiens) (UniProt Q99683); assay: Inhibition of human recombinant MAP3K5 at 15 nM related to control ULK1
T2 sequence (whole entry): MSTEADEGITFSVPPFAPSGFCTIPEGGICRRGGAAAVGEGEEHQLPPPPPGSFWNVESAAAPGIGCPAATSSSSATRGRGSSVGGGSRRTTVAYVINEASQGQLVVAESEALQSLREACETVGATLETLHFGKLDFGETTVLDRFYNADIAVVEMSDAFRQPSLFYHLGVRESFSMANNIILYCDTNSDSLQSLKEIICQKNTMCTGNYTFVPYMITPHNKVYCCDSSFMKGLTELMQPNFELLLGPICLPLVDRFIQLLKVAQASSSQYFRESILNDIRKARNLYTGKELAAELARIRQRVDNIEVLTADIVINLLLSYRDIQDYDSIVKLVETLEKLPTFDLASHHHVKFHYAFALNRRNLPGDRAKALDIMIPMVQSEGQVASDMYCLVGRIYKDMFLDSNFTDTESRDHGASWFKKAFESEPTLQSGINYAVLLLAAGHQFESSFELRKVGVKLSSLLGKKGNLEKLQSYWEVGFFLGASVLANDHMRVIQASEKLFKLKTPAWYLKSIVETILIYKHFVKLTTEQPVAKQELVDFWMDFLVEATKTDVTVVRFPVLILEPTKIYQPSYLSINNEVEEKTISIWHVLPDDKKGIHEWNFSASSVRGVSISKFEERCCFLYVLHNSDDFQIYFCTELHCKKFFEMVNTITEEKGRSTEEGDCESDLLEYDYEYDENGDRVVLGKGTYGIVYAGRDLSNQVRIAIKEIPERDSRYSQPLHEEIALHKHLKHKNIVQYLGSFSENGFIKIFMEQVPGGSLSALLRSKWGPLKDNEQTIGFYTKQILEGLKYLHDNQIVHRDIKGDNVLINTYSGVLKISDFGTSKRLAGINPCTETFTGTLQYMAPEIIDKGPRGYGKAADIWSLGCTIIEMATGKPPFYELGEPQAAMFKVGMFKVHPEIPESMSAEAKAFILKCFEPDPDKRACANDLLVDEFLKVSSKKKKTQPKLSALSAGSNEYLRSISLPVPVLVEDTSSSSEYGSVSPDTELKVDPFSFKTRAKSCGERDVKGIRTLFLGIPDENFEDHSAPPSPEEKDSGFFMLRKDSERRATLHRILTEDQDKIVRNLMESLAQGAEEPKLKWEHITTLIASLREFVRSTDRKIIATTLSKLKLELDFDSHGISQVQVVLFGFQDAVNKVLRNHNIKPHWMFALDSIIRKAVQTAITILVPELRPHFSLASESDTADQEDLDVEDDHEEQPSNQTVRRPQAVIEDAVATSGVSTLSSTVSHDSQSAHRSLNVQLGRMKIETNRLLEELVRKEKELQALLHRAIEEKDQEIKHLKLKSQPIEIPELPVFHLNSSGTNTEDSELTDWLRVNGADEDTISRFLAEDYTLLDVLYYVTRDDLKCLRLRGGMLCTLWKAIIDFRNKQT

[5] = molecular target: 5'-AMP-activated protein kinase catalytic subunit alpha-2 (Homo sapiens) (UniProt P54646); assay: Inhibition of human recombinant AMPKa2 at 500 nM in presence of ATP by radiometric assay relative to control
Outline: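 Panel of 327 recombinant human kinases, each assayed in vitro by radiometric activity assay in duplicate at a single inhibitor concentration per compound, chosen with reference to its ULK1 inhibition. Activity remaining was expressed as percent of vehicle control, and percent inhibition was calculated as 100 minus percent activity remaining.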

[6] = molecular target: Dual specificity protein kinase CLK4 (Homo sapiens) (UniProt Q9HAZ1); assay: Inhibition of human recombinant CLK4 at 500 nM in presence of ATP by radiometric assay relative to control
Chain of Dual specificity protein kinase CLK4 (Homo sapiens) (Q9HAZ1 whole entry, looked up): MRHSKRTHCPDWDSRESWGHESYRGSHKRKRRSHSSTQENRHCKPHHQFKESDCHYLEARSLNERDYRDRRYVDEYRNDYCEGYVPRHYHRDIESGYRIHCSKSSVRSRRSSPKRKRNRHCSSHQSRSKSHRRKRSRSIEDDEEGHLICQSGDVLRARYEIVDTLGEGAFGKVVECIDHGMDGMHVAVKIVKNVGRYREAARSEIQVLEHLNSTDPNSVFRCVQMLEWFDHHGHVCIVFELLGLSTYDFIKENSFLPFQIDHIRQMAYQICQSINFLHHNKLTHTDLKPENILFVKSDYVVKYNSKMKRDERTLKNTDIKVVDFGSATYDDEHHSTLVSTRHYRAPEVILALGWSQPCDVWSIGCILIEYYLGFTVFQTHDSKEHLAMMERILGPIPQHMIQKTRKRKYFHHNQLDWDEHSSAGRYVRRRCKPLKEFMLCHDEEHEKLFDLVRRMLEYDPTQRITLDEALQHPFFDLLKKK

Chain of Calcium/calmodulin-dependent protein kinase type II subunit alpha (Homo sapiens) (Q9UQM7 whole entry): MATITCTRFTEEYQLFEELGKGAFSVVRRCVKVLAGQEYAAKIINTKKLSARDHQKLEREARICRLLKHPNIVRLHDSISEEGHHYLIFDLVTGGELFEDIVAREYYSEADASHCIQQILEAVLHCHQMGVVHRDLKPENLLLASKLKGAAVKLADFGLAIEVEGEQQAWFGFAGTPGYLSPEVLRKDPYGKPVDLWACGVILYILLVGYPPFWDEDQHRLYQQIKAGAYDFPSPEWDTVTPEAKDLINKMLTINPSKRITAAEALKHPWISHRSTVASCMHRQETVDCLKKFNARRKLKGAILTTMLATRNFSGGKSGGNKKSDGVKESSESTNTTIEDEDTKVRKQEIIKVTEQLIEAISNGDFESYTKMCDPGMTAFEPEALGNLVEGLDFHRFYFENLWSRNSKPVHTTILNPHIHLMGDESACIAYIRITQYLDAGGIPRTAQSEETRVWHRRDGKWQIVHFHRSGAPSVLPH
Chain of 5'-AMP-activated protein kinase catalytic subunit alpha-2 (Homo sapiens) (P54646 whole entry, looked up): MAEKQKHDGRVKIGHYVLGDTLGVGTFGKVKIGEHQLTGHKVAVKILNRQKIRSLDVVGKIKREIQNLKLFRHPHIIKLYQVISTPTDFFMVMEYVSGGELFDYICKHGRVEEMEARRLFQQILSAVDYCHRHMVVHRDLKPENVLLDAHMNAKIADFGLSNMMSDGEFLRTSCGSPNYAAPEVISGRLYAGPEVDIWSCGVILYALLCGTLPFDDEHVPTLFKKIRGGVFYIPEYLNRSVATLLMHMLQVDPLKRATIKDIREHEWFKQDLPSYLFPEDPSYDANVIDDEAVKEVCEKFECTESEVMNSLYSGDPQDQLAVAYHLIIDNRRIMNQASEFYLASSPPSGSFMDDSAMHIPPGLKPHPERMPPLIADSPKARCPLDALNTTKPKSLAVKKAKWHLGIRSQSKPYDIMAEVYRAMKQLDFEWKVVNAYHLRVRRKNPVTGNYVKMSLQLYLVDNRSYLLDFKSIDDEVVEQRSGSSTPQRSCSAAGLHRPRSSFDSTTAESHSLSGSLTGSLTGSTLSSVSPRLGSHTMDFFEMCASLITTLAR
Chain of RAC-gamma serine/threonine-protein kinase (Homo sapiens) (Q9Y243 whole entry): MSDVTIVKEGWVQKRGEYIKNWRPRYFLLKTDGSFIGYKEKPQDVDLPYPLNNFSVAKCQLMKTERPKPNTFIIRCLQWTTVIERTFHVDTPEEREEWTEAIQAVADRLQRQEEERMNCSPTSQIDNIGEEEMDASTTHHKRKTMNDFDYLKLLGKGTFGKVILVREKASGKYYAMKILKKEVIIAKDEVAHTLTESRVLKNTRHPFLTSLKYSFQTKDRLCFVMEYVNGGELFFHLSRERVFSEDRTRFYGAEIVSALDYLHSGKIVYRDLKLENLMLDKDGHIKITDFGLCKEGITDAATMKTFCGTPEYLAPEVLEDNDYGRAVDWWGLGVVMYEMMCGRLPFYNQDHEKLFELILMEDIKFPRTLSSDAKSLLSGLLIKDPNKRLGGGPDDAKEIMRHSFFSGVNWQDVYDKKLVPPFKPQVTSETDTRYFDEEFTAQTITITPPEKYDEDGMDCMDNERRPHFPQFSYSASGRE

A fold change (FC) [1] of 0.03, an inhibition [2] of 0% and a fold change (FC) [3] of 0 were found for O=C(N[C@@H](C1CC1)C(F)(F)F)c1cc(-c2cnn3cc(-c4ccc(F)cc4)cnc23)cs1 in this work.

A fold change (FC) [4] of 0 was found for CC(C)[C@H](NC(=O)c1cc(-c2cnn3cc(-c4ccc(OCCN5CCCCC5)cc4)cnc23)cs1)C(F)(F)F in this work.

An inhibition [5] of 57% and an inhibition [6] of 8% were found for CNC(=O)c1ccccc1Oc1nc(Nc2cc(OC)c(OC)c(OC)c2)ncc1Br in this work.
